Compound activity from PubChem BioAssay.
TRPC4 act – opens the mouse TRPC4 cation channel; B-score at 10 µM; HEK293 TRPC4beta/mu-opioid, Fluo4 calcium fluorescence; active compounds read high; AID 2237; Q9QUQ5; 310,000 compounds, 0.49% hits;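 active = B-score above 5 SD of library B-scores, and initial fluorescence ratio not above library mean plus 5 SD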;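 note: positive B-score marks a calcium rise read as TRPC4 activation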
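Material: HEK293 stable line with TRPC4beta plus mu-opioid receptor; technique: Fluo4 calcium-sensitive dye fluorescence, kinetic, 1 Hz baseline; timing: Fluo4 dye loading 45 min at room temperature, 110 s recording; controls: assay buffer as low control, maximal DAMGO as high control; read-out: integrated baseline-normalised fluorescence ratio, converted to per-well B score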
TRPC4 PAM – TRPC4 (mouse) allosteric potentiation; AID 2227; 310,000 compounds, 0.42% hits; HEK293 TRPC4beta/mu-opioid, DAMGO EC20, Fluo-4 Ca2+ flux; active compounds read high; B-score at 10 µM;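 active = B-score of calcium response area above 5 SD of library B-scores, with initial fluorescence ratio within 5 SD of library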;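 note: B-score of integrated fluorescence ratio over time as area under calcium response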
TRPC6 inhibitor – blocks the mouse TRPC6 cation channel | HEK293-TRPC6, membrane potential dye, ACh-evoked depolarization; active compounds read low | B-score at 10 µM | 310,000 compounds, 1.1% hits;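 active = B-score under library mean minus 3 SD, initial fluorescence not abnormally high, positive integrated signal ratio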;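 note: B-score derived from integrated fluorescence ratio over the kinetic read; more negative B-score means stronger inhibition of depolarization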
TRPC4 block – blocks the mouse TRPC4 cation channel. Q9QUQ5. HEK293 TRPC4beta/mu-opioid, DAMGO-evoked Fluo4 calcium flux; active compounds read low. B-score at 10 µM. 300,000 compounds, 0.39% hits. AID 2247;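 active = B-score over 3 SD under the library average, no early fluorescence shift, positive overall ratio signal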
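Assay system – HEK293 line stably carrying TRPC4beta and mu-opioid receptor · Doses – single dose · Detection – Fluo4 calcium-dye fluorescence, kinetic read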
TRPC6 activator – mouse TRPC6 channel activation. Q61143. HEK293-TRPC6 membrane potential dye fluorescence; active compounds read high. B-score at 10 µM. 310,000 compounds, 0.13% hits;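 active = B-score of the integrated fluorescence ratio above library mean plus 3 SD, and starting fluorescence ratio within library mean plus 5 SD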;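 note: higher score means more depolarization so channel activation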
TRPC4 sel inh 2 – mouse TRPC4 off-target activity of TRPC6 inhibitors, second screen; shares compounds with TRPC6 inhibitor; HEK293 TRPC4/MOR, membrane potential dye fluorescence; channel activated by saturating DAMGO dose; inhibition, % at 10 µM; 920 compounds, 42% hits;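 active = compounds whose fluorescence signal differed from control wells by over 3 SD, either direction, in both duplicate plates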
TRPC4 spec – mouse TRPC4 off-target activity of TRPC6 inhibitors; activity change, negative = inhibition, % at 10 µM; 920 compounds, 61% hits; AID 2777; shares compounds with TRPC6 inhibitor; HEK293 TRPC4/mu-opioid, membrane potential fluorescence;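 active = rise or fall in signal beyond 3 SD of buffer-only wells in both replicate plates, either sign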;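 note: integrated kinetic ratio of fluorescence range over baseline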
HEK293 MPD ctr 2-1 – second check of TRPC6 inhibitor effects in parental HEK293 cells; shares compounds with TRPC6 inhibitor; signal change vs control, % at 10 µM; 920 compounds, 31% hits; parental HEK293 membrane potential dye fluorescence; maximal acetylcholine challenge after compound addition;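 active = membrane potential signal moving either way by over 3 SD of the maximum-effect control, in both duplicate plates, meaning non-specific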
HEK293 MPD ctr-1 – counter-screen for TRPC6 inhibitors: effect in parental HEK293 cells; membrane potential signal change, % at 10 µM; shares compounds with TRPC6 inhibitor; parental HEK293 membrane potential dye fluorescence; AID 2780; 920 compounds, 60% hits;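 active = membrane potential signal shifting up or down by more than 3 SD of buffer-only wells, on both duplicate plates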
HEK293 MPD ctr-2 – counter-screen for TRPC6 modulators: effect in parental HEK293 cells. shares compounds with TRPC6 inhibitor. membrane potential dye fluorescence. membrane potential signal change, % at 10 µM. 2,400 compounds, 51% hits. AID 488924;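 active = membrane potential signal moves up or down beyond 5 SD from buffer-only wells, on both duplicate plates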
HEK293 MPD ctr 2-2 – second counter-screen for TRPC6 modulators: effect in parental HEK293 cells; shares compounds with TRPC6 inhibitor; membrane potential dye fluorescence; after compound, maximal acetylcholine stimulation; inhibition, % at 10 µM; 2,400 compounds, 14% hits;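 active = membrane potential signal drops by more than 5 SD from the mean control signal, in both duplicate plates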;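 note: plate controls were acetylcholine ECmax control wells for no effect and buffer only wells for full effect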
TRPC4 ctr mod – tests whether TRPC6 modulators also affect mouse TRPC4; shares compounds with TRPC6 inhibitor; HEK293 TRPC4/mu-opioid, membrane potential fluorescence; percent change from control (negative = decrease, positive = increase), % at 10 µM; 2,400 compounds, 69% hits; AID 488927;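 active = membrane potential signal moved up or down beyond 5 SD of buffer control wells, in both duplicate plates, actives on both sides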;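 note: plate controls were assay buffer wells for no effect and DAMGO maximal-effect wells for full effect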
TRPC4/MOR inh 2 – second check of whether TRPC6 modulators also affect mouse TRPC4; shares compounds with TRPC6 inhibitor; HEK293 TRPC4/mu-opioid, membrane potential dye fluorescence; stimulated with maximal-effect DAMGO; inhibition, % at 10 µM; 2,400 compounds, 55% hits; AID 488928;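 active = drop in membrane potential signal beyond 5 SD of the control wells in both duplicate plates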;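 note: TRPC4 counter screen for TRPC6 hits run under conditions tuned for TRPC6 not TRPC4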
TRPC6 inh conf – confirmation of mouse TRPC6 inhibitors; inhibition, % at 10 µM; shares compounds with TRPC6 inhibitor; 3,300 compounds, 43% hits; HEK293-TRPC6, membrane potential dye, ACh-evoked depolarization;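 active = fluorescence ratio falls more than 5 SD below the full-stimulation control mean, in both duplicate runs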;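 note: integrated fluorescence ratio of peak minus minimum over baseline after agonist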
TRPC6 act confirm – confirmation of mouse TRPC6 activators | shares compounds with TRPC6 inhibitor | HEK293-TRPC6 membrane potential dye fluorescence, FDSS | activation, % at 10 µM | 2,800 compounds, 11% hits;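 active = ratio signal rise beyond 5 SD above unstimulated control wells' mean, seen in both duplicate runs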;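 note: plate controls were buffer EC0 wells for no effect and acetylcholine ECmax response for full effect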
The depositor's hits bear a star; i = inactive; . = no result given. Only some compounds are listed: those with a hit (about 2.3% of all), similar ones and a draw of the others.

SMILES	TRPC4 act	TRPC4 PAM	TRPC6 inhibitor	TRPC4 block	TRPC6 activator	HEK293 MPD ctr-2	HEK293 MPD ctr 2-2	TRPC4 ctr mod	TRPC4/MOR inh 2	TRPC6 inh conf	TRPC6 act confirm	others
CC(=O)Nc1ccc(S(=O)(=O)N2CCCN(S(=O)(=O)c3ccc(C)cc3)CC2)cc1	i	i	-7.44*	i	i	.	.	.	.	i	i	TRPC4 sel inh 2=i;TRPC4 spec=i;HEK293 MPD ctr 2-1=i;HEK293 MPD ctr-1=i
Cc1cc(C)c2nc(Cl)c(C3NC(=O)c4ccccc4N3)cc2c1 (stereo not drawn)	i	i	i	i	i	.	.	.	.	.	.
Cc1cc2oc(C(=O)Nc3ccc(S(=O)(=O)Nc4ncccn4)cc3)cc(=O)c2cc1Cl	i	i	i	i	i	.	.	.	.	.	.
COc1ccc(CCNC(=O)c2coc3ccccc3c2=O)cc1	i	i	i	i	i	.	.	.	.	.	.
CCc1ccc(CNc2ccc3c(c2)ncn3C)cc1	i	i	-6.31*	i	i	i	i	-14.5%*	61.0%*	37.0%*	i
CCN1CCc2c(OCc3ccccc3)cccc2C1=O	i	i	-5.6*	i	i	125.5%*	i	21.0%*	i	i	.
CC(C)NC(=O)c1ccc2c(=O)n(C3CCCC3)c(=S)[nH]c2c1	i	i	i	i	i	.	.	.	.	.	.
Cc1ccc(S(=O)(=O)NCCNc2ccc([N+](=O)[O-])cc2)cc1	i	i	-5.63*	i	i	i	i	-14.0%*	i	i	i
COc1cc(Cl)c(C)cc1NC(=O)COC(=O)c1cc[n+]([O-])cc1	i	i	i	i	i	.	.	.	.	.	.
CC12CCC(=O)N1C(C(=O)Nc1cc(C(F)(F)F)ccc1N1CCCCC1)CS2 (stereo not drawn)	i	i	i	i	i	.	.	.	.	.	.
CCN1CCN(c2cc(C)c3cc(NC(=O)c4cnccn4)ccc3n2)CC1	i	i	-5.87*	i	i	i	69.0%*	11.0%*	29.0%*	i	i
CCOc1ccc(S(=O)(=O)N2CCC(C(=O)NCc3cccnc3)CC2)cc1	i	i	i	i	i	.	.	.	.	.	.
COc1cc(OC)c2nc(C)c3c(c2c1)N(c1ccc(O)cc1)CC3	i	i	-7.19*	i	i	-173.5%*	101.0%*	-18.0%*	41.5%*	i	i
Cc1onc(-c2c(Cl)cccc2Cl)c1C(=O)c1c[nH]c(C(=O)NCC2CCCO2)c1 (stereo not drawn)	i	i	i	i	i	.	.	.	.	.	.
CCN(CC(=O)Nc1ccc(NC(C)=O)cc1)Cc1c(O)ccc2cc(Br)ccc12	i	i	i	i	i	.	.	.	.	.	.
O=C1CCC(C(=O)O)(c2ccccc2)C1 (stereo not drawn)	i	i	-5.08*	i	i	i	i	i	i	i	i
CN1CCN(c2ccc([N+](=O)[O-])cc2C(=O)c2ccccc2)CC1	i	i	i	i	i	.	.	.	.	.	.
O=C(CSc1nc(=O)[nH]c2c1CCCC2)Nc1cc(C(F)(F)F)cc(C(F)(F)F)c1	i	i	i	i	i	.	.	.	.	.	.
CN1CCN(c2nc(-c3cccs3)nc3ccccc23)CC1	i	i	-8.25*	i	i	.	.	.	.	68.7%*	i	TRPC4 sel inh 2=32.5%*;TRPC4 spec=-28.1%*;HEK293 MPD ctr 2-1=i;HEK293 MPD ctr-1=-344.5%*
CN1CCOc2cc(S(=O)(=O)NCc3ccc(S(N)(=O)=O)cc3)ccc21	i	i	i	i	i	.	.	.	.	.	.
O=C(CSc1ccc([N+](=O)[O-])cn1)Nc1ccc2c(c1)OCO2	i	i	i	i	i	.	.	.	.	.	.
Cc1cccc(C)c1OCC(O)CN1CCC(CN2C(=O)c3cccc4cccc(c34)C2=O)CC1 (stereo not drawn)	i	i	-8.35*	i	i	.	.	.	.	64.4%*	i	TRPC4 sel inh 2=39.5%*;TRPC4 spec=-18.2%*;HEK293 MPD ctr 2-1=i;HEK293 MPD ctr-1=-200.0%*
CCN(CC(=O)Nc1c(F)cccc1F)C(=O)CCC(=O)c1ccc(C)cc1	i	i	i	i	i	.	.	.	.	.	.
COC(=O)c1sccc1NC(=O)c1ccccc1F	i	i	-6.29*	i	i	i	i	i	i	i	i
CC(O)(C#CCN1CCOCC1)c1ccccc1 (stereo not drawn)	i	i	i	i	i	.	.	.	.	.	.
SMILES	TRPC4 act	TRPC4 PAM	TRPC6 inhibitor	TRPC4 block	TRPC6 activator	HEK293 MPD ctr-2	HEK293 MPD ctr 2-2	TRPC4 ctr mod	TRPC4/MOR inh 2	TRPC6 inh conf	TRPC6 act confirm	others
Cc1cc(C)c(OCCCNC2CCCC2)c(Br)c1	i	i	-5.4*	i	11.6*	201.0%*	i	43.0%*	53.5%*	i	93.5%*
O=C(CC1(CC2=NS(=O)(=O)c3ccccc3N2)CCCC1)NCCc1ccccc1	i	i	i	i	i	.	.	.	.	.	.
CC(C)c1cc(C(C)C)c(S(=O)(=O)N2CCNCC2)c(C(C)C)c1	i	i	-5.77*	i	i	i	i	i	64.5%*	41.5%*	i
Cc1ccc(C2=N/C(=C\c3cccc(F)c3)C(=O)O2)cc1	i	i	i	i	i	.	.	.	.	.	.
CCOc1ccc(NC(C(=O)Nc2cccc(C(C)=O)c2)c2ccccc2)cc1 (stereo not drawn)	i	i	i	i	i	.	.	.	.	.	.
CN1CCc2c(sc3c2c(=O)n(-c2ccc(Cl)cc2)c2nncn32)C1	i	i	-5.14*	i	i	-105.5%*	i	-21.0%*	i	i	i
